Drawing on ChEMBL document CHEMBL1129978, “Effect of structural modification of enol-carboxamide-type nonsteroidal antiinflammatory drugs on COX-2/COX-1 selectivity” (J Med Chem, 1997), this text covers inhibition for 51 compounds.

The target of assay [1] is T1, Prostaglandin G/H synthase 1 (Homo sapiens, UniProt P23219). Kind of assay: Inhibition of human Prostaglandin G/H synthase 1 at 0.1 ug/mL expressed as mean percent inhibition of control PGE-2 production. The essentials: (§1)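 Human COX-1 and COX-2 genes expressed in a baculovirus system; microsomes prepared from High Five insect cells and used as the enzyme source. Activity read as PGE2 production. Each dose run in duplicate wells within each experiment, and values given as mean percent inhibition of control PGE2.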
T1 sequence (P23219 whole entry): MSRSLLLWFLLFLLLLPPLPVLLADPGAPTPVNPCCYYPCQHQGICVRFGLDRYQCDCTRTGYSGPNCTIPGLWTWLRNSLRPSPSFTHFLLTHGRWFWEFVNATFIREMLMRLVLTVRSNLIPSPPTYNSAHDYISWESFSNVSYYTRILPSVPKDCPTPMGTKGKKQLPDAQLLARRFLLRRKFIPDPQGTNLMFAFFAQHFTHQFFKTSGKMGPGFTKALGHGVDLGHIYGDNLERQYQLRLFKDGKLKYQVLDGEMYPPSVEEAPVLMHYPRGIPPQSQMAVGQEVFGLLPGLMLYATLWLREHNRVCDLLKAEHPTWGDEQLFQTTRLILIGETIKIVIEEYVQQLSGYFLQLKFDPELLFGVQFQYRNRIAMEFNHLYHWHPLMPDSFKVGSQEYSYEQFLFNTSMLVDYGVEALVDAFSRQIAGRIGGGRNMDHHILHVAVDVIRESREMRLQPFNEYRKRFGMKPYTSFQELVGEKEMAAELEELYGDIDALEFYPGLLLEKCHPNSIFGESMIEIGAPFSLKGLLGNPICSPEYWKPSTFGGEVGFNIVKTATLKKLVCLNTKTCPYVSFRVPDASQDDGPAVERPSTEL

In assay [2] the target is T1, Prostaglandin G/H synthase 1. Kind of assay: Inhibition of human Prostaglandin G/H synthase 1 at 1 ug/mL expressed as mean percent inhibition of control PGE-2 production. An outline of the steps: as §1
Assay [3] shares this target. Kind of assay: Inhibition of human Prostaglandin G/H synthase 1 at 10 ug/mL expressed as mean percent inhibition of control PGE-2 production. The essentials: as §1

A word on the inhibition: it is the drop in the measured response relative to a control, in per cent. Turning to `Cc1cnc(N/C(O)=C2\C(=O)N(C)C(=O)c3ccc(Cl)cc32)s1`, the inhibition turned out to be 5% in assay [1], 35% in assay [2] and 76% in assay [3].
For `CN1C(C(=O)Nc2ccc(Cl)cc2)=C(O)c2cc(F)ccc2S1(=O)=O` the same measures were 6%, 16% and 40%.
In the same order, the values of `CN1C(C(=O)Nc2nccs2)=C(O)c2ccc3ccccc3c2S1(=O)=O` are 75%, 100% and 100%.
For `CC1(C)Sc2ccccc2C(O)=C1C(=O)Nc1cccc(Cl)c1` the same measures were 3%, 20% and 29%.
Consider `CCn1c2c(c3ccccc31)S(=O)(=O)N(C)C(C(=O)Nc1ccccn1)=C2O`, for which the inhibition in assay [1] was -4%; in assay [2] it was -1%; in assay [3] it was 25%.
In the same order, the values of `CN1C(C(=O)Nc2ccccn2)=C(O)c2c(c3ccccc3n2C)S1(=O)=O` are 0%, 14% and 90%.
In the same order, the values of `CN1C(O)=C(C(=O)Nc2ccc(Cl)cc2Cl)c2sc(Cl)cc2S1(=O)=O` are 32%, 57% and 91%.
In the same order, the values of `CN1C(O)=C(C(=O)Nc2ccc(F)cc2F)c2cc(F)ccc2S1(=O)=O` are 22%, 73% and 97%.
Take `CN1C(O)=C(C(=O)Nc2ccc(Br)cc2)c2ccccc2S1(=O)=O`: the values for the inhibition in assay [1], in assay [2] and in assay [3] were 54%, 88% and 100%, respectively.
With `Cc1cnc(NC(=O)C2=C(O)c3sc4cc(Cl)ccc4c3S(=O)(=O)N2C)s1`, the results for the inhibition in assay [1], in assay [2] and in assay [3] were 58%, 100% and 100%, respectively.
In the case of `O=C(Nc1cccc(Cl)c1)C1=C(O)c2cc(Cl)ccc2SC1`, the figures for the inhibition in assay [1], in assay [2] and in assay [3] were 31%, 26% and 54%, respectively.
Consider `Cc1cnc(NC(=O)C2=C(O)c3ccccc3S(=O)(=O)N2Cc2ccccc2)s1`, for which the inhibition was 3% in assay [1], 10% in assay [2] and 42% in assay [3].
Turning to `Cc1ccc2c(c1)S(=O)(=O)N(C)C(C(=O)Nc1ccccn1)=C2O`, the inhibition in assay [1] worked out at 18%; in assay [2], 29%; in assay [3], 45%.
Regarding `CN1C(C(=O)Nc2ccccn2)=C(O)c2ccc(F)cc2S1(=O)=O`, the inhibition in assay [1] is 3%; in assay [2] it was 26%; in assay [3] it was 74%.
For `O=C(Nc1cccc(Cl)c1)C1=C(O)c2cc(Cl)ccc2S(=O)(=O)C1` the same measures were -10%, 64% and 94%.
In the same order, the values of `CN1C(=O)/C(=C(/O)Nc2ccccc2)c2cc(Cl)ccc2C1=O` are 13%, 42% and 78%.
`CN1C(C(=O)Nc2ccc(Cl)cc2)=C(O)c2cc(Cl)ccc2S1(=O)=O`: the inhibition turned out to be 6% in assay [1], 23% in assay [2] and 18% in assay [3].
Take `CN1C(C(=O)Nc2ccccc2)=C(O)c2c(c3ccccc3n2C)S1(=O)=O`: the inhibition worked out at 9% in assay [1], 31% in assay [2] and 93% in assay [3].
In the same order, the values of `COc1ccc2c(c1)S(=O)(=O)N(C)C(C(=O)Nc1ccccc1)=C2O` are -8%, 15% and 3%.
For `CC1Sc2ccc(Cl)cc2C(O)=C1C(=O)Nc1ccccn1` (stereo not drawn) the same measures were 14%, 25% and 30%.
In the same order, the values of `CN1C(C(=O)Nc2nccs2)=C(O)c2c(c3cc(Cl)ccc3n2C)S1(=O)=O` are 16%, 80% and 95%.
As to `Cc1cnc(NC(=O)C2=C(O)N(C)S(=O)(=O)c3ccccc32)s1`, the inhibition in assay [1] was 3%; in assay [2], 18%; in assay [3], 66%.
In the same order, the values of `COc1ccc2c(c1)c1c(n2C)C(O)=C(C(=O)Nc2ccccc2)N(C)S1(=O)=O` are 6%, 23% and 79%.
In the same order, the values of `CN1C(C(=O)c2c[nH]c3ccccc23)=C(O)c2ccccc2S1(=O)=O` are 13%, 3% and 24%.
As to `O=C(Nc1ccc(Cl)cc1Cl)C1=C(O)N(Cc2ccccc2)S(=O)(=O)c2ccc(Cl)cc21`, the inhibition in assay [1] was determined as 4%; in assay [2] it was 54%; in assay [3], 100%.
As to `CN1C(O)=C(C(=O)Nc2ccccc2Cl)c2cc(Cl)c(Cl)cc2S1(=O)=O`, the inhibition in assay [1] came out at 28%; in assay [2], 97%; in assay [3], 100%.
For the compound `Cc1nc(NC(=O)C2=C(O)c3ccccc3S(=O)(=O)N2C)sc1C`, the figures for the inhibition in assay [1], in assay [2] and in assay [3] were 1%, 22% and 66%, respectively.
On to `COc1ccc2c(c1)C(O)=C(C(=O)Nc1ccc(Cl)cc1)N(C)S2(=O)=O`, for which the inhibition in assay [1] was 9%; in assay [2] it was 13%; in assay [3], 14%.
In the same order, the values of `CN1C(c2nc3ccccc3[nH]2)=C(O)c2ccccc2S1(=O)=O` are -4%, 4% and 16%.
As to `Cc1ccc2c(c1)/C(=C(\O)Nc1ccc(Cl)cc1Cl)C(=O)N(C)C2=O`, the inhibition came to 79% in assay [1], 100% in assay [2] and 100% in assay [3].
For the compound `O=C(Nc1ccccn1)C1=C(O)c2cc(Cl)ccc2SC1`, the inhibition in assay [1] came to 27%; in assay [2], 58%; in assay [3] it was 92%.
For `O=C(Nc1cccc(Cl)c1)C1=C(O)c2ccccc2S(=O)(=O)C1` the same measures were 6%, 41% and 84%.
For `CN1C(C(=O)Nc2ccccn2)=C(O)c2ccccc2S1(=O)=O` the same measures were -7%, 10% and 35%.
For `Cc1ccc2c(c1)/C(=C(\O)Nc1ccccn1)C(=O)N(C)C2=O`, the results for the inhibition in assay [1], in assay [2] and in assay [3] were 22%, 62% and 73%, respectively.
Take `CCCc1csc(NC(=O)C2=C(O)c3ccccc3S(=O)(=O)N2C)n1`: the inhibition in assay [1] was -3%; in assay [2], 1%; in assay [3], 44%.
In the same order, the values of `CN1C(C(=O)Nc2ccccc2)=C(O)c2cc(F)ccc2S1(=O)=O` are 9%, 38% and 61%.
As to `CN1C(O)=C(C(=O)Nc2nccs2)c2cc(Cl)ccc2S1(=O)=O`, the inhibition was 18% in assay [1], 76% in assay [2] and 98% in assay [3].
In the same order, the values of `Cc1ccc2c(c1)C(O)=C(C(=O)Nc1ccccc1)N(C)S2(=O)=O` are -1%, -8% and -1%.
Take `Cc1ccc2c(c1)C(O)=C(C(=O)Nc1ncc(C)s1)N(C)S2(=O)=O`: the inhibition in assay [1] came to 0%; in assay [2] it was 14%; in assay [3], 24%.
In the same order, the values of `O=C(Nc1ccc(Cl)cc1Cl)C1=C(O)N(C2CC2)S(=O)(=O)c2ccc(Cl)cc21` are 24%, 65% and 100%.
For the compound `CN1C(O)=C(C(=O)Nc2nccs2)c2ccc(Cl)cc2S1(=O)=O`, the inhibition is -8% in assay [1], 66% in assay [2] and 99% in assay [3].
In the same order, the values of `O=C(Nc1ccccn1)C1=C(O)c2ccccc2SC1` are -1%, 34% and 83%.
`Cc1coc(NC(=O)C2=C(O)c3ccccc3S(=O)(=O)N2C)n1`: the inhibition in assay [1] is 5%; in assay [2], 5%; in assay [3] it was -7%.
Regarding `CN1C(C(=O)Nc2nccs2)=C(O)c2c(c3ccccc3n2C)S1(=O)=O`, the inhibition was -2% in assay [1], 44% in assay [2] and 97% in assay [3].
In the same order, the values of `Cc1cc2c(s1)C(C(=O)Nc1ccc(Cl)cc1)=C(O)N(C)S2(=O)=O` are 40%, 80% and 98%.
Turning to `Cc1cnc(NC(=O)C2=C(O)N(C)S(=O)(=O)c3cc(Cl)ccc32)s1`, the inhibition was 10% in assay [1], 66% in assay [2] and 94% in assay [3].
For `CN1C(O)=C(C(=O)Nc2ccccn2)c2ccc(Cl)cc2S1(=O)=O` the same measures were 7%, 41% and 45%.
Turning to `CN1C(O)=C(C(=O)Nc2ccccc2)c2ccccc2S1(=O)=O`, the inhibition in assay [1] came out at 65%; in assay [2] it was 92%; in assay [3], 100%.
`COc1ccc2c(c1)c1c(n2C)C(O)=C(C(=O)Nc2ccccn2)N(C)S1(=O)=O`: the inhibition in assay [1] was determined as 1%; in assay [2], 35%; in assay [3], 88%.
In the same order, the values of `Cc1cc2c(o1)C(O)=C(C(=O)Nc1ncc(C)s1)N(C)S2(=O)=O` are -8%, -7% and 1%.
As for `CN1C(O)=C(C(=O)Nc2nccs2)c2cc3ccccc3cc2S1(=O)=O`, the figures for the inhibition in assay [1], in assay [2] and in assay [3] were -3%, 11% and 64%, respectively.
